CCR6 antagonist: antagonists of human CCR6 receptor | CHO-K1 CCR6 PathHunter beta-arrestin, luminescence, CCL20-stimulated | inhibition, % at 20 µM | actives 0.49% (n = 340,000);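 active means compounds whose inhibition of the agonist-driven luminescence signal at 20 µM reaches about 50%, limit read from the data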;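 further: cells stimulated with CCL20 at 14 nM final; plate controls were DMSO with CCL20 for no effect and DMSO without agonist for full effect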
APJ ag: agonists of human APJ apelin receptor. AID 2520. P35414. CHO-K1 APJ PathHunter beta-arrestin, luminescence; 0% DMSO wells, 100% apelin. actives 0.11% (n = 330,000). activation, % at 20 µM;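 active means activation more than six SD over the plate average, tested at 20 µM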;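 further: 0% = DMSO alone and 100% = apelin-13 at 10 nM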
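Test system – PathHunter CHO-K1 APJ (AGTRL-1) beta-arrestin reporter cells · Input – 1000 cells/well · Compound – single test compound dose, 20 µM final, 1% DMSO · Times – compound stimulation 90 min at 25 °C, detection 60 min · Technique – beta-gal luminescence · Read-out basis – APJ–arrestin association signal · Control set – negative DMSO alone, positive Apelin-13 at 10 nM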
APJ antag: blocks the human apelin receptor APJ | CHO-K1 APJ beta-arrestin complementation, luminescence | actives 0.32% (n = 330,000) | inhibition, % at 20 µM;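 active means inhibition above about 40% at 20 µM, limit read from the data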;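 further: cells challenged with 10 nM apelin-13 agonist together with compound; plate controls were apelin-13 plus DMSO wells for no effect and DMSO wells lacking apelin-13 for full effect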
EBI2 block: antagonists of human EBI2 receptor; EBI2 beta-arrestin recruitment, luminescence, 7a,25-OHC stimulated; inhibition, % at 5 µM; actives 0.81% (n = 360,000); in the data active means inhibition above about 38%;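 further: enzyme fragment complementation signal reports receptor beta-arrestin coupling in cells; 0% = agonist plus DMSO wells and 100% = wells without agonist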
CXCR6 block: blocks human CXCR6 beta-arrestin recruitment | CHO-K1 PathHunter CXCR6 beta-arrestin, luminescence | inhibition, % at 20 µM | AID 602244 | O00574 | actives 0.36% (n = 360,000); in the data active means inhibition above about 34%, passing the limit was not always enough;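 further: antagonist mode with CXCL16 agonist at 10 nM final; 0% = 10 nM CXCL16 with DMSO and 100% = unstimulated wells without agonist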
Target sequence (O00574 whole entry, looked up): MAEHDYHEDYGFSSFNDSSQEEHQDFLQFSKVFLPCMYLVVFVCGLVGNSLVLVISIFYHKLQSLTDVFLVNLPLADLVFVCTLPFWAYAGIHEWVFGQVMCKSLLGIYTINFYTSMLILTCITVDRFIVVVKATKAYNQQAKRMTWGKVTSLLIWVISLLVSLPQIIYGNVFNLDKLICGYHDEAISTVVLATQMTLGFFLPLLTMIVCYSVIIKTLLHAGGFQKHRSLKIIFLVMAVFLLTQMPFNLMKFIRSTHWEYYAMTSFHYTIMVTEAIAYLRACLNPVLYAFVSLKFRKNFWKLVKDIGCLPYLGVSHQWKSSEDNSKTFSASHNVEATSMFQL
Beta2AR agonist: human beta-2 adrenergic receptor agonism by FAP; P07550; Am2.2-beta2AR cells, FAP receptor internalization, flow cytometry; response, % (no concentration beside the values); actives 0.43% (n = 340,000);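 active means response above a set limit, near 3 SD of response in nonfluorescent compounds, cut at about 42% in these data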
APJ antag confirm: APJ receptor antagonism confirmation | inhibition, % at 20 µM | shares compounds with APJ antag | actives 66% (n = 950) | APJ beta-arrestin recruitment, luminescence, antagonist mode; in the data active means inhibition above about 50%
Starred values were filed as active, the others as inactive; . = no result given. A selection: hits, their analogues and other compounds. The true share with any hit is near 1.8%.

SMILES	CCR6 antagonist	APJ ag	APJ antag	EBI2 block	CXCR6 block	Beta2AR agonist	APJ antag confirm
Cc1ccc(NC(=S)NNC(=O)c2ccc(N3CCOCC3)c([N+](=O)[O-])c2)cc1Cl	30.6	-6.6	41.6*	3.3	34.6	21.8	63.2*
O=C(Nc1cccc([N+](=O)[O-])c1)Nc1ccc2c(c1)OCCO2	20.2	-3.8	42.2*	4.9	-1.6	6.3	5.8
CCn1c2ccccc2c2cc(NC(=O)C(C)OC(=O)c3ccc(NC(=O)CC#N)cc3)ccc21 (configuration not stated)	6.7	-1.3	10.3	-14.3	-0.6	1.7	.
CCOC(=O)c1c2ccc(OCC(=O)NN)cc2n2ccccc12	-18.0	6.0	-90.9	-9.9	-11.8	-9.2	.
O=C1NC[C@H](Cc2ccccc2)N(C[C@@H]2CCCN2C[C@H](Cc2ccc(O)cc2)N2C[C@H](Cc3ccccc3)N(CCc3ccccc3)C(=O)C2=O)C1=O	.	.	.	-7.7	0.1	.	.
Cc1ccc([C@@H]2CC=C(C(=O)O)[C@H](c3ccc(Cl)cc3)N2S(=O)(=O)c2ccccc2C)cc1	-0.8	-2.9	5.4	3.9	1.7	1.2	.
O=C(NCc1ccc(F)cc1F)[C@@H]1CCCN1C(=O)[C@@H]1CCCN1	.	.	.	-14.6	-3.7	.	.
CC(C)(C)c1ccc(C(=O)N2CCOC23CCCCC3)cc1	.	.	.	-1.5	-2.5	.	.
CCOc1cc(N2CCOCC2)c(OCC)cc1NC(=O)c1cc(S(=O)(=O)N2CCOCC2)ccc1C	8.2	-1.3	-7.0	3.2	-4.8	0.3	.
COc1cc(/C=C2\SC(=S)N(N(C)c3ccccc3)C2=O)ccc1O	14.5	-10.9	56.4*	-0.3	2.7	-1.1	95.4*
CCOC(=O)c1c(C)nc2sc(C(=O)Nc3ccccc3)c(N)c2c1-c1ccc(OC)cc1	-2.6	-6.5	41.0*	36.8	10.4	-5.2	23.3
COc1ccc(-c2c3c(nc4sc(C(=O)Nc5ccccc5)c(N)c24)CCC3)cc1	9.7	-16.5	70.7*	34.3	21.1	0.6	37.5
CC(C)c1ccc(S(=O)(=O)N2CCN(C(=O)c3ccncc3)CC2)cc1	-1.4	-4.9	-4.8	-12.3	-10.2	-13.9	.
CCOC(=O)c1cc(-c2cccs2)nc2c1c(C)nn2-c1ccccn1	16.2	-1.0	2.0	13.5	10.0	4.9	.
CCC1(C)NC(=O)N(CC(=O)N2CCC(Cc3ccccc3)CC2)C1=O (configuration not stated)	-7.3	-4.5	-0.9	6.2	-12.3	2.8	.
N#CC(c1cccc(Cl)c1)c1ccc2c(C(F)(F)F)cc(C(F)(F)F)nc2n1 (configuration not stated)	49.8	-10.2	45.6*	-35.3	35.3	24.3	75.8*
COc1cccc(/C=C/c2ccc3cccc(O)c3n2)c1OC	50.3*	-7.5	53.9*	22.6	36.7	15.0	79.2*
CCOc1cc(/C=C2/SC(=S)N(Cc3ccccc3)C2=O)ccc1O	54.0*	-8.0	45.9*	23.7	42.9*	-293.4	87.5*
O=C1CN(C(=O)c2ccc(Cl)c([N+](=O)[O-])c2)c2ccccc2N1	3.9	-1.3	41.4*	-16.2	2.9	5.1	-8.2
O=C(c1ccc(Br)cc1)N1CCN(c2ccccn2)CC1	.	.	.	30.3	6.1	.	.
O=C(CCCC(=O)OCC(=O)c1ccc(Cl)cc1Cl)Nc1cc(C(F)(F)F)ccc1Cl	72.0*	-10.4	42.9*	5.7	15.2	5.5	54.6*
COc1ccc(C(=O)NCCc2c[nH]c3ccccc23)cc1	1.3	-0.5	2.5	33.3	-2.3	-1.2	.
c1ccc(CN2CCC3CC2c2cc(N4CCOCC4)ccc23)cc1 (configuration not stated)	3.5	.	.	-6.5	6.8	-3.1	.
O=C(COC(=O)c1ccc(S(=O)(=O)N2CCCCCC2)cc1)NCc1ccc(Cl)cc1	5.8	-5.2	3.2	5.1	3.8	-1.1	.
Cc1ccc(C(=O)CNc2cccc([N+](=O)[O-])c2)cc1	22.3	-4.2	54.7*	22.5	13.3	-1.8	39.1

From PubChem
